From PubChem BioAssay
The list is not random: actives were taken first. Their share in the collection is about 2%.
IMP-1 inhibitor: blocks Pseudomonas aeruginosa IMP-1 metallo-beta-lactamase. purified IMP-1, nitrocefin hydrolysis, epi-absorbance fluorescence. inhibition, % at 5.6 µM. hit rate 0.45% among 290,000. AID 1556;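 active = inhibition above the mean plus 3 SD of all compounds in the same screening run, cut at about 4.5% in these data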;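 note: 0% = IMP-1 with DMSO and 100% = DMSO wells lacking enzyme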
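system = purified recombinant IMP-1 beta-lactamase | amount = 0.2 nM IMP-1, as dispensed | medium = HEPES buffer pH 7.1 with ZnSO4 and Brij 35 | times = 25 °C, 15 min preincubation, 25 min reaction | detection = plate fluorescence quenching by hydrolysis product, ex 480/em 530 nm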
PLC-gamma1 inh: blocks human PLC-gamma1 enzyme activity; hit rate 0.84% among 370,000; P19174; inhibition, % at 12.2 µM; purified PLC-gamma1, fluorogenic substrate, fluorescence; in the data active = inhibition above about 9.5%
VIM-2 inhibitor: blocks Pseudomonas aeruginosa VIM-2 metallo-beta-lactamase; purified VIM-2, nitrocefin hydrolysis, epi-absorbance fluorescence; hit rate 0.89% among 290,000; AID 1527; inhibition, % at 5.6 µM;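 active = inhibition above the mean of all tested compounds plus 3 SD, cutoff set per screening run, cut at about 7.5% in these data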;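 note: red hydrolysis product quenches plate fluorescence so inhibitors raise well fluorescence; 0% = enzyme with DMSO and 100% = DMSO without enzyme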
PvdQ acylase: P. aeruginosa PvdQ acylase inhibition. purified PvdQ acylase, fluorescence plate reader. inhibition, % at 10 µM. hit rate 0.063% among 340,000. AID 488965; in the data active = inhibition above about 30%, passing the limit was not always enough;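 note: 0% = vehicle neutral wells and 100% = reference inhibitor wells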
PLCb3 inh: blocks human PLC-beta3 enzyme activity; hit rate 0.18% among 370,000; Q01970; inhibition, % at 12.2 µM; Purified PLC-beta3, fluorogenic substrate, fluorescence;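 note: 0% = median of compound wells on plate and 100% = full blocker control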
PLCg1 ctr: counter-screen for PLC-beta3 inhibitors: inhibitors of human PLC-gamma1; purified PLC-gamma1, fluorogenic substrate, fluorescence; hit rate 3.1% among 3,300; shares compounds with PLC-gamma1 inh; inhibition, % at 12.3 µM; in the data active = inhibition above about 9.5%
PLCbeta3 conf: human PLC-beta3 inhibition, confirmation. shares compounds with PLC-gamma1 inh. purified PLC-beta3, fluorogenic substrate fluorescence. inhibition, % at 12.3 µM. hit rate 1% among 3,300
The depositor's hits bear a star; i = inactive; x = not tested or not shown; ! = not active in a repeat. Cut-off read from the data, not from the text of the source, unless noted: active = inhibition above about 11%; inactive = the rest.

SMILES	IMP-1 inhibitor	PLC-gamma1 inh	VIM-2 inhibitor	PvdQ acylase	PLCb3 inh	PLCg1 ctr	PLCbeta3 conf
COc1ccccc1OCCCN1CCC(C(O)(c2ccccc2)c2ccccc2)CC1	x	1	x	x	2	x	x
C/C(=N\NC(=O)CSc1nnc(-c2ccccc2)n1-c1ccc(C)cc1)c1ccc(-c2ccccc2)cc1	x	-4	x	x	3	x	x
COc1ccc(CCN(C)C(=O)CCNC(=O)c2ccc(Br)cc2)cc1OC	-3	11*	-1	-9	3	-3	1
CC(C)=CC(=O)Nc1ccc(Cl)cc1	-2	3	2	-7	-4	x	x
CC(C)c1cc(NCCN2CCOCC2)n2c(nc3ccccc32)c1C#N	x	-10	x	-12	-25	x	x
Cc1ccc(-n2cc(CN3CCC(O)(c4ccccn4)CC3)c(-c3ccc(F)cc3)n2)cc1	-2	9.8*	-2	8	0	-3	1
CC12CCC(C(=O)Nc3nccs3)(OC1=O)C2(C)C (stereo unspecified)	-5	10*	-3	-15	6	-3	-3
CCN1CCCCC(NC(=O)c2cc(OC)c(OC)c(OC)c2)C1=O (stereo unspecified)	x	6	x	x	10	x	x
Cc1ccc(CN2CCN(Cc3cccc4c3OCO4)CC2CCO)cc1 (stereo unspecified)	-3	5	-1	2	15*	-5	-12
O=C1c2cccnc2C(=O)N1c1ccccc1-c1ccccc1	-5	12*	-2	3	-2	-4	-4
CC(C)Cc1nnc(NC(=O)CCC(=O)Nc2ccc(Cl)cc2)s1	-1	2	-4	-3	-7	x	x
COc1ccc(-c2cn[nH]c2N)cc1	-4	12*	-4	-8	4	-8	-2
COC[C@@H]1CCCN1c1ccc2c(c1)OCCCN(C1CC1)S2(=O)=O	x	-3	x	x	-3	x	x
O=C(c1ccc([N+](=O)[O-])cc1)N1CCN(Cc2ccccc2)CC1	-2	-1	-3	-12	4	x	x
COc1cccc(-c2coc3cc4oc(=O)c(CCC(=O)O)c(C)c4cc23)c1	-4	-69	1	-17	-101	x	x
c1ccc(-c2nc(N3CCOCC3)c3ccccc3n2)nc1	-11	-8	4	-6	-4	x	x
CCCC[C@H]1C2CC(OC(=O)Nc3ccccc3C(F)(F)F)C(C2)[C@H]2CCCCN21 (stereo partly specified)	x	-1	x	x	-2	x	x
CCCOc1ccccc1OCC(=O)Nc1cc(Cl)ccc1-n1cncn1	x	11*	x	7	5	-2	-334
COC(=O)[C@]12C[C@H](CC(=O)N3CCN(C(=O)C4CC4)CC3)C(=O)N(Cc3cccc4ccccc34)C1=C[C@H](COCc1ccccc1)O[C@@H]2C	x	14*	x	x	2	-6	-3
CC(c1ccc(NC(=O)OC(C)(C)C)cc1)c1cn(C)c2ccccc12 (stereo unspecified)	x	-5	x	x	-3	x	x
O=S1(=O)c2ccc(Br)cc2OC[C@@H](Cc2ccccc2)N1Cc1cn(Cc2ccc(Cl)cc2)nn1	x	0	x	x	1	x	x
CS/C(=C\[N+](=O)[O-])Nc1ccc(Cl)cc1	-1	11*	1	-1	2	-5	-4
CCC[C@H]1[C@@H](NC(=O)C#Cc2ccccc2)CC[C@@]23CCCN2C(=O)CCC[C@@H]13	x	1	x	x	3	x	x
Cc1ccccc1NC(=O)OC1CC2CC1[C@H]1CCCCN1[C@H]2Cc1ccccc1 (stereo partly specified)	x	4	x	x	-5	x	x
CCc1cc(=O)oc2c3c(cc(OCC(=O)NCc4ccco4)c12)OC(C)(C)CC3	1	x	4	-8	x	x	x
SMILES	IMP-1 inhibitor	PLC-gamma1 inh	VIM-2 inhibitor	PvdQ acylase	PLCb3 inh	PLCg1 ctr	PLCbeta3 conf
Cc1ccc(NC(=O)N2CCCC2C(=O)NCc2cccs2)cc1 (stereo unspecified)	-4	3	-2	-8	8	x	x
CS(=O)(=O)N(Cc1ccccc1)c1ccc(C(=O)NC2CCCCC2O)cc1 (stereo unspecified)	-2	9.5*	1	-4	4	0	-3
O=C(NC1CCC1)c1ccc(C#CC2CC2)c[n+]1[O-]	x	-3	x	x	-5	x	x
CSc1ccccc1NC(=O)CN(C)C(=O)/C=C/c1ccccc1	x	10*	x	5	-4	2	8
COc1ccc(S(=O)(=O)N2CCCCCC2)cc1C(=O)N(C)CC(=O)Nc1ccccc1Br	x	10*	x	-2	-4	0	1
COC(=O)[C@]12C[C@H](CC(=O)NCc3ccc(C)o3)C(=O)N(CCc3ccc(OC)c(OC)c3)C1=C[C@H](C(C)C)O[C@@H]2C1CC1	x	1	x	x	0	x	x
O=C(Nc1ccc2c(c1)OCO2)OC1CCC12CCCCC2 (stereo unspecified)	x	1	x	x	1	x	x
CN(C)c1cccc2c(S(=O)(=O)NCC3CCN(C(=O)C(=O)c4cccs4)CC3)cccc12	x	i	x	x	i	x	x
CC(C)CN1C(=O)NC(NC(=O)c2cccnc2)(C(F)(F)F)C1=O (stereo unspecified)	-3	11*	-5	1	7	-5	1
CC(=O)N1CCN(C(=O)c2ccc(CNC(=O)c3cccc(Br)c3)cc2)CC1	x	2	x	x	1	x	x
COC(=O)C1=C(C)NC(=O)NC1c1cc(Cl)ccc1OC (stereo unspecified)	-4	-1	-3	7	-3	x	x
COc1ccc(C(c2c(C)[nH]n(-c3ccccc3)c2=O)c2c(C)[nH]n(-c3ccccc3)c2=O)cc1OC	-2	25*	-5	-5	8	1	0
CCCC#Cc1ccc(CC[C@H]2O[C@H]3CC[C@H](CO)O[C@H]3C[C@H]2NC(=O)CN2CCOCC2)cc1	x	-1	x	x	3	x	x
CN1[C@@H](Cc2ccccc2)COc2cccc(N3CCSCC3)c2S1(=O)=O	x	-5	x	x	-10	x	x
NC(=O)c1ccc(NC(=O)CN2C(=O)NC(c3ccccc3)(c3ccccc3)C2=O)cc1	-2	10*	0	3	-5	-3	-2
CSCCC(NS(=O)(=O)c1ccc(Cl)cc1)C(=O)OCC(=O)c1ccc(F)cc1 (stereo unspecified)	-2	5	2	3	12*	-2	-1
CC(C)c1ccc(NC(=O)O[C@H]2CC[C@@]34CCCN3C(=O)CCC[C@H]4[C@H]2C)cc1	x	0	x	x	2	x	x
COc1ccc(/C=N/NC2=NCCCCC2)cc1	-5	10*	-3	-4	1	-2	1
Cc1ccc2cc(F)c(F)c(F)c2n1	x	0	x	x	3	x	x
O=C(CN1C(=O)NC(c2ccccc2)(c2ccccc2)C1=O)NCc1ccccc1	x	2	x	-11	-2	x	x
O=C(Nc1ccccc1N1CCOCC1)c1ccc(Cl)c(S(=O)(=O)NCc2ccco2)c1	-2	9.7*	-1	-14	-3	-4	-4
COC(=O)[C@]12C[C@H](CC(=O)NCc3ccc(C)o3)C(=O)N(Cc3ccco3)C1=C[C@H](C1CCCC1)O[C@@H]2C	x	2	x	x	0	x	x
CN(C)S(=O)(=O)c1cc(NC(=O)[C@H](Cc2ccccc2)N2C(=O)c3ccccc3C2=O)ccc1Cl	-1	7	0	5	11*	7	6
C=CCNc1nc(Cl)nc(Nc2ccccc2)n1	-3	11*	-2	-10	-3	3	5
CCCN1CCC(C(=O)NC(c2ccc(Cl)cc2)c2ccsc2)CC1 (stereo unspecified)	x	9.7*	x	x	2	-3	2
